Here are results for twelve compounds from ChEMBL document CHEMBL1909621, “Synthesis and biological evaluation of novel nitrogen- and sulfur-containing hetero-1,4-naphthoquinones as potent antifungal and antibacterial agents” (2011).

In brackets after ≈: the same amount, converted by molar mass. Activity calls are given as the source filed them.

What all share (type): functional
The subject of assay [1] is Yamadazyma tenuis. The assay is described as follows: Antifungal activity against Candida tenuis VKM Y-70 after 24 to 72 hrs by serial dilution technique. Summed up: (§1)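 Fungi. Disk diffusion: 10⁹ spores (cells)/1 mL inoculum. Incubated 48–72 h at 28–30 °C. Zone around disk measured, with a nystatin control disk. Serial dilution: compounds dissolved in DMSO and diluted into wort agar, then inoculated. Incubated at 30 °C for 24–72 h. MIC recorded.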

Assay [2] has as its system Escherichia coli. The assay is described as follows: Antibacterial activity against Escherichia coli B-906 at 0.5% after 24 hrs by diffusion technique.
Assay [3] relates to Mycobacterium. In words: Antibacterial activity against Mycobacterium luteum b-917 at 0.1% after 24 hrs by diffusion technique.
The subject of assay [4] is Staphylococcus aureus. In words: Antibacterial activity against Staphylococcus aureus 209-P at 0.1% after 24 hrs by diffusion technique.
Assay [5] relates to Aspergillus niger. The assay is described as follows: Antifungal activity against Aspergillus niger F-1119 at 0.5% after 48 to 72 hrs by diffusion technique. Summed up: as §1
The test system of assay [6] is Staphylococcus aureus. The assay is described as follows: Antibacterial activity against Staphylococcus aureus 209-P at 0.5% after 24 hrs by diffusion technique.
Assay [7] has as its system Escherichia coli. In words: Antibacterial activity against Escherichia coli B-906 after 24 to 72 hrs by serial dilution technique.
The test system of assay [8] is Staphylococcus aureus. In words: Antibacterial activity against Staphylococcus aureus 209-P after 24 to 72 hrs by serial dilution technique.
Assay [9] relates to Escherichia coli. The assay is described as follows: Antibacterial activity against Escherichia coli B-906 at 0.1% after 24 hrs by diffusion technique.
Assay [10] concerns Aspergillus niger. In words: Antifungal activity against Aspergillus niger F-1119 after 24 to 72 hrs by serial dilution technique. The procedure, abridged:
as §1

In assay [11] the test system is Yamadazyma tenuis. In words: Antifungal activity against Candida tenuis VKM Y-70 at 0.5% after 48 to 72 hrs by diffusion technique. Summed up:
as §1

For assay [12], the system named is Mycobacterium. The assay is described as follows: Antibacterial activity against Mycobacterium luteum b-917 after 24 to 72 hrs by serial dilution technique.
The test system of assay [13] is Aspergillus niger. In words: Antifungal activity against Aspergillus niger F-1119 at 0.1% after 48 to 72 hrs by diffusion technique. The procedure, abridged:
as §1

Assay [14] has as its system Yamadazyma tenuis. The assay is described as follows: Antifungal activity against Candida tenuis VKM Y-70 at 0.1% after 48 to 72 hrs by diffusion technique. The procedure, abridged: as §1
Assay [15] relates to Mycobacterium. In words: Antibacterial activity against Mycobacterium luteum b-917 at 0.5% after 24 hrs by diffusion technique.

With `O=C1CCSC2=C(SCCC(=O)OCC3(CO1)COC(=O)CCSC1=C(SCCC(=O)OC3)C(=O)c3ccccc3C1=O)C(=O)c1ccccc1C2=O`, in the assay with Yamadazyma tenuis [1], the MIC was 15.6 µg/mL (≈ 19.6 µM). The “diameter of the inhibition zone (DIZ)” value in the assay on Escherichia coli [2], in the assay on Mycobacterium [3], in the assay with Staphylococcus aureus [4], in the assay with Aspergillus niger [5], in the assay on Staphylococcus aureus [6] and with Escherichia coli [9] was 0 mm each time. Moreover, the “diameter of the inhibition zone (DIZ)” value in the assay with Yamadazyma tenuis [11], in the assay on Aspergillus niger [13], in the assay on Yamadazyma tenuis [14] and with Mycobacterium [15] was 0 mm in each case. In addition, the inhibition entry in the assay with Escherichia coli [7], in the assay on Staphylococcus aureus [8], in the assay with Aspergillus niger [10] and in the assay on Mycobacterium [12] was “inactive” throughout.

For the compound `O=C1C(Sc2nc3ccc([N+](=O)[O-])cc3s2)=C(Sc2nc3ccc([N+](=O)[O-])cc3s2)C(=O)c2ccccc21`, the MIC is 15.6 µg/mL (≈ 27 µM) against Yamadazyma tenuis [1], 31.2 µg/mL (≈ 53.9 µM) against Aspergillus niger [10] and 125 µg/mL (≈ 216 µM) in the assay with Mycobacterium [12]. For the same compound, the “diameter of the inhibition zone (DIZ)” value in the assay on Escherichia coli [2] came out at 0 mm; in the assay on Mycobacterium [3], 0 mm; in the assay with Staphylococcus aureus [4], 0 mm; with Aspergillus niger [5], 15 mm; in the assay with Staphylococcus aureus [6], 8 mm; with Escherichia coli [9], 0 mm. Also, the “diameter of the inhibition zone (DIZ)” value amounted to 24 mm in the assay on Yamadazyma tenuis [11], 8 mm in the assay with Aspergillus niger [13], 15 mm in the assay with Yamadazyma tenuis [14] and 11.7 mm with Mycobacterium [15]. The inhibition entry in the assay on Escherichia coli [7] and in the assay on Staphylococcus aureus [8] was “inactive” each time.

As for `O=C1C(SCc2ccc(Cl)cc2)=C(SCc2ccc(Cl)cc2)C(=O)c2ccccc21`, the MIC came out at 15.6 µg/mL (≈ 33.1 µM) in the assay on Yamadazyma tenuis [1], 31.2 µg/mL (≈ 66.2 µM) in the assay with Aspergillus niger [10] and 125 µg/mL (≈ 265 µM) against Mycobacterium [12]. For the same compound, the “diameter of the inhibition zone (DIZ)” value in the assay on Escherichia coli [2], in the assay on Mycobacterium [3], in the assay on Staphylococcus aureus [4], in the assay on Aspergillus niger [5], in the assay on Staphylococcus aureus [6] and in the assay with Escherichia coli [9] was 0 mm in each case. Besides, the “diameter of the inhibition zone (DIZ)” value with Yamadazyma tenuis [11] is recorded as 7.4 mm; in the assay on Aspergillus niger [13] it was 0 mm; in the assay with Yamadazyma tenuis [14] it was 0 mm; in the assay with Mycobacterium [15], 0 mm. In addition, the inhibition result with Escherichia coli [7] and with Staphylococcus aureus [8] was “inactive” in each case.

In the assay with Yamadazyma tenuis [14], NYSTATIN showed an inhibition zone (IZ) of 19 mm.

On to `O=C1C(SCCCCCCCCCO)=C(SCCCCCCCCCO)C(=O)c2ccccc21`, for which the inhibition entry in the assay with Yamadazyma tenuis [1], with Escherichia coli [7] and in the assay on Aspergillus niger [10] was “inactive” in each case. The “diameter of the inhibition zone (DIZ)” value was 0 mm with Escherichia coli [2]; 0 mm in the assay on Mycobacterium [3]; 0 mm in the assay on Staphylococcus aureus [4]; 6 mm in the assay on Aspergillus niger [5]; 0 mm with Staphylococcus aureus [6]; 0 mm with Escherichia coli [9]. In addition, the “diameter of the inhibition zone (DIZ)” value in the assay with Yamadazyma tenuis [11], in the assay with Aspergillus niger [13], in the assay on Yamadazyma tenuis [14] and in the assay with Mycobacterium [15] was 0 mm in each case. Also, in the assay with Staphylococcus aureus [8], it took 250 µg/mL (≈ 493 µM) to inhibit growth (MIC).

As to `CCOC1=C(SCCCCO)C(=O)c2ccccc2C1=O`, the MIC was 15.6 µg/mL (≈ 50.9 µM) in the assay with Yamadazyma tenuis [1], 250 µg/mL (≈ 816 µM) against Staphylococcus aureus [8], 31.2 µg/mL (≈ 102 µM) with Aspergillus niger [10] and 31.2 µg/mL (≈ 102 µM) with Mycobacterium [12]. For the same compound, the “diameter of the inhibition zone (DIZ)” value in the assay with Escherichia coli [2] is 0 mm; in the assay on Mycobacterium [3], 14.7 mm; in the assay on Staphylococcus aureus [4], 12 mm; in the assay with Aspergillus niger [5], 10 mm; in the assay on Staphylococcus aureus [6], 19.4 mm; in the assay on Escherichia coli [9], 0 mm. Further, the “diameter of the inhibition zone (DIZ)” value in the assay on Yamadazyma tenuis [11] amounted to 14.7 mm; in the assay with Aspergillus niger [13], 0 mm; in the assay on Yamadazyma tenuis [14], 8.4 mm; with Mycobacterium [15] it was 25.4 mm. For the same compound, in the assay on Escherichia coli [7], the inhibition entry is “inactive”.

In the case of `O=C1C(Cl)=C(SCc2ccc(Cl)cc2)C(=O)c2ccccc21`, the figures for the MIC with Yamadazyma tenuis [1], in the assay on Aspergillus niger [10] and against Mycobacterium [12] were 15.6 µg/mL (≈ 44.7 µM), 15.6 µg/mL (≈ 44.7 µM) and 500 µg/mL (≈ 1430 µM), respectively. The “diameter of the inhibition zone (DIZ)” value was determined as 0 mm with Escherichia coli [2]; 0 mm in the assay on Mycobacterium [3]; 0 mm with Staphylococcus aureus [4]; 7 mm in the assay on Aspergillus niger [5]; 7 mm with Staphylococcus aureus [6]; 0 mm with Escherichia coli [9]. For the same compound, the “diameter of the inhibition zone (DIZ)” value in the assay on Yamadazyma tenuis [11] was 14 mm; in the assay on Aspergillus niger [13], 0 mm; in the assay with Yamadazyma tenuis [14], 10 mm; in the assay with Mycobacterium [15] it was 0 mm. Also, the inhibition result in the assay on Escherichia coli [7] and in the assay on Staphylococcus aureus [8] was “inactive” in each case.

As to `CN[C@H](CC(C)C)C(=O)N[C@H]1C(=O)N[C@@H](CC(N)=O)C(=O)N[C@H]2C(=O)N[C@H]3C(=O)N[C@H](C(=O)N[C@H](C(=O)O)c4cc(O)cc(O)c4-c4cc3ccc4O)[C@H](O)c3ccc(c(Cl)c3)Oc3cc2cc(c3O[C@@H]2O[C@H](CO)[C@@H](O)[C@H](O)[C@H]2O[C@H]2C[C@](C)(N)[C@H](O)[C@H](C)O2)Oc2ccc(cc2Cl)[C@H]1O` [VANCOMYCIN], the “diameter of the inhibition zone (DIZ)” value in the assay with Mycobacterium [3] turned out to be 18 mm; with Staphylococcus aureus [4], 15 mm; in the assay on Escherichia coli [9], 14 mm.

Take `O=C1C(SCCCCO)=C(SCCCCO)C(=O)c2ccccc21`: the MIC with Yamadazyma tenuis [1] amounted to 7.8 µg/mL (≈ 21.3 µM); against Staphylococcus aureus [8] it was 15.6 µg/mL (≈ 42.6 µM); with Aspergillus niger [10], 31.2 µg/mL (≈ 85.1 µM); in the assay on Mycobacterium [12] it was 15.6 µg/mL (≈ 42.6 µM). Also, the “diameter of the inhibition zone (DIZ)” value with Escherichia coli [2] is given as 0 mm; in the assay with Mycobacterium [3] it was 22 mm; in the assay on Staphylococcus aureus [4] it was 18 mm; in the assay on Aspergillus niger [5], 6 mm; with Staphylococcus aureus [6] it was 26 mm; with Escherichia coli [9], 0 mm. Besides, the “diameter of the inhibition zone (DIZ)” value in the assay with Yamadazyma tenuis [11] is given as 8 mm; in the assay on Aspergillus niger [13] it was 0 mm; with Yamadazyma tenuis [14], 0 mm; with Mycobacterium [15] it was 31 mm. In the assay on Escherichia coli [7], the inhibition result was “inactive”.

Turning to `O=C1C(Cl)=C(SCCCCCCCCCO)C(=O)c2ccccc21`, it took 31.2 µg/mL (≈ 85 µM) to inhibit growth in the assay with Yamadazyma tenuis [1] (MIC). Moreover, the “diameter of the inhibition zone (DIZ)” value in the assay with Escherichia coli [2], in the assay with Mycobacterium [3], in the assay with Staphylococcus aureus [4], with Aspergillus niger [5], in the assay on Staphylococcus aureus [6] and in the assay with Escherichia coli [9] was 0 mm in each case. Besides, the “diameter of the inhibition zone (DIZ)” value in the assay with Yamadazyma tenuis [11], with Aspergillus niger [13], in the assay with Yamadazyma tenuis [14] and in the assay with Mycobacterium [15] was 0 mm throughout. Also, the inhibition entry with Escherichia coli [7], in the assay with Staphylococcus aureus [8], in the assay on Aspergillus niger [10] and in the assay with Mycobacterium [12] was “inactive” in each case.

Regarding `O=C1C(SCc2ccco2)=C(SCc2ccco2)C(=O)c2ccccc21`, the values for the MIC in the assay with Yamadazyma tenuis [1] and in the assay on Aspergillus niger [10] were 15.6 µg/mL (≈ 40.8 µM) and 62.5 µg/mL (≈ 163 µM), respectively. The “diameter of the inhibition zone (DIZ)” value in the assay on Escherichia coli [2] is 0 mm; in the assay with Mycobacterium [3], 7.7 mm; with Staphylococcus aureus [4], 0 mm; in the assay with Aspergillus niger [5], 10 mm; with Staphylococcus aureus [6] it was 7 mm; in the assay with Escherichia coli [9], 0 mm. Also, the “diameter of the inhibition zone (DIZ)” value in the assay on Yamadazyma tenuis [11] was 0 mm; in the assay on Aspergillus niger [13], 8 mm; with Yamadazyma tenuis [14] it was 0 mm; with Mycobacterium [15] it was 10.4 mm. The inhibition result in the assay with Escherichia coli [7] and with Staphylococcus aureus [8] was “inactive” throughout.

As to `O=C1C(Sc2ncccn2)=C(Sc2ncccn2)C(=O)c2ccccc21`, the MIC worked out at 125 µg/mL (≈ 330 µM) in the assay on Yamadazyma tenuis [1], 62.5 µg/mL (≈ 165 µM) in the assay with Staphylococcus aureus [8], 500 µg/mL (≈ 1320 µM) against Aspergillus niger [10] and 500 µg/mL (≈ 1320 µM) against Mycobacterium [12]. The “diameter of the inhibition zone (DIZ)” value in the assay with Escherichia coli [2] came to 0 mm; in the assay with Mycobacterium [3], 6.7 mm; with Staphylococcus aureus [4], 6 mm; in the assay with Aspergillus niger [5], 9 mm; in the assay on Staphylococcus aureus [6], 9 mm; in the assay with Escherichia coli [9], 0 mm. In addition, the “diameter of the inhibition zone (DIZ)” value in the assay on Yamadazyma tenuis [11] worked out at 7 mm; in the assay on Aspergillus niger [13], 7 mm; in the assay on Yamadazyma tenuis [14], 6 mm; in the assay on Mycobacterium [15], 11.7 mm.

As a reminder, the MIC is the smallest concentration in the dilution series that meets the test's criterion for growth inhibition. A high value points to weaker potency.
